pKi: −log10 of the molar value. Calls of active or inactive are those of the source. The rule behind the calls is not given here. Peptide text beside a SMILES is read from it. * marks the point of attachment. NH(4-amidinobenzyl) = N=C(N)c1ccc(CN*)cc1
Tests used:
[1] = test system: DU-145; experiment: Antiproliferative activity against human DU145 cells assessed as reduction in metabolic activity at 25 to 100 uM after 72 hrs by MTT assay; type: functional, cell-based
How it was run: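 First-pass MTT screen of each library peptide on DU145 cells (RPMI 1640, 5% FBS, 1500 cells/well, poly-L-lysine plates). Peptides added 24 h after seeding at 25, 50 and 100 µM in fresh serum medium for 72 h. MTT 1 mg/mL for 4 h; 2-propanol HCl solubilisation. Activity normalised to water vehicle. Mean ± SEM of at least two independent experiments.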

[2] = target: Furin (Homo sapiens, UniProt P09958); experiment: Inhibition of recombinant human furin expressed in drosophila S2 cells using pyrGlu-Arg-Thr-Lys-Arg-7-amido-4-methylcoumarin as substrate after 60 mins by spectrofluorometry method; type: cell-based
Chain of Furin (P09958 whole entry): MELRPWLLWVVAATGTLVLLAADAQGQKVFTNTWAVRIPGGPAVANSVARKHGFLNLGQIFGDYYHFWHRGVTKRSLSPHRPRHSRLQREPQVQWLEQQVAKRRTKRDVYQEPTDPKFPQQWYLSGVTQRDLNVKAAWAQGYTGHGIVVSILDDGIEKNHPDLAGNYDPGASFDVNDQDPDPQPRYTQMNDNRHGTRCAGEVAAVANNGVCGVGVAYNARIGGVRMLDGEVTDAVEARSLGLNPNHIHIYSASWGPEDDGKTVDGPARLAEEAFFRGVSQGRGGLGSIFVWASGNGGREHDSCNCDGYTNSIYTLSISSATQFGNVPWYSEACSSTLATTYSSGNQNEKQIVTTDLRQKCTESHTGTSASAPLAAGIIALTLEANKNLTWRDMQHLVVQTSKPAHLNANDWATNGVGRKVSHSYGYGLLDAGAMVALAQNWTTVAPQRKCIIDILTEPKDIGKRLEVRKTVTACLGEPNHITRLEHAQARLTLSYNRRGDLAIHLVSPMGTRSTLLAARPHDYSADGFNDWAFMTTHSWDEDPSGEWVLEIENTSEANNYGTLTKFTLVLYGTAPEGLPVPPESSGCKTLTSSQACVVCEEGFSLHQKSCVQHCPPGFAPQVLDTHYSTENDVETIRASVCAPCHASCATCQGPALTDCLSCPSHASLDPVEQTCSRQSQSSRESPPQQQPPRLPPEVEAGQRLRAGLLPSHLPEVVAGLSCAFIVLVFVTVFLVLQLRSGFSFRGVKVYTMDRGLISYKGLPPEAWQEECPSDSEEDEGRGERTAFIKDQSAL
How it was run: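 Human recombinant purified furin at 2 units/100 µL (0.54 nM), in 100 mM HEPES pH 7.5, 1 mM CaCl2, 1 mM β-mercaptoethanol, 1.8 mg/mL BSA. His-containing peptides run instead in 20 mM BisTris pH 6.5 with the same additives. Substrate 100 µM, KM 5.04 µM. Inhibitor 1 nM to 10 µM; 60 min at 37°C. Fluorescence ex 370 / em 460 nm. Ki by Morrison equation; triplicate experiments, mean ± SD.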

[3] = organism: Homo sapiens; experiment: Selectivity index, ratio of Ki for recombinant human furin expressed in drosophila S2 cells to Ki for recombinant human PACE4 expressed in drosophila S2 cells; type: cell-based
How it was run: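 Ratio Ki(furin)/Ki(PACE4). […] PACE4 buffer was BisTris pH 6.5; furin buffer was HEPES pH 7.5, or BisTris pH 6.5 for His peptides. Ki fitted by Morrison equation from three independent experiments.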

[4] = target: T1, Proprotein convertase subtilisin/kexin type 6 (Homo sapiens, UniProt P29122); experiment: Inhibition of recombinant human PACE4 expressed in drosophila S2 cells using pyrGlu-Arg-Thr-Lys-Arg-7-amido-4-methylcoumarin as substrate after 60 mins by spectrofluorometry method; type: cell-based
T1 sequence (P29122 whole entry): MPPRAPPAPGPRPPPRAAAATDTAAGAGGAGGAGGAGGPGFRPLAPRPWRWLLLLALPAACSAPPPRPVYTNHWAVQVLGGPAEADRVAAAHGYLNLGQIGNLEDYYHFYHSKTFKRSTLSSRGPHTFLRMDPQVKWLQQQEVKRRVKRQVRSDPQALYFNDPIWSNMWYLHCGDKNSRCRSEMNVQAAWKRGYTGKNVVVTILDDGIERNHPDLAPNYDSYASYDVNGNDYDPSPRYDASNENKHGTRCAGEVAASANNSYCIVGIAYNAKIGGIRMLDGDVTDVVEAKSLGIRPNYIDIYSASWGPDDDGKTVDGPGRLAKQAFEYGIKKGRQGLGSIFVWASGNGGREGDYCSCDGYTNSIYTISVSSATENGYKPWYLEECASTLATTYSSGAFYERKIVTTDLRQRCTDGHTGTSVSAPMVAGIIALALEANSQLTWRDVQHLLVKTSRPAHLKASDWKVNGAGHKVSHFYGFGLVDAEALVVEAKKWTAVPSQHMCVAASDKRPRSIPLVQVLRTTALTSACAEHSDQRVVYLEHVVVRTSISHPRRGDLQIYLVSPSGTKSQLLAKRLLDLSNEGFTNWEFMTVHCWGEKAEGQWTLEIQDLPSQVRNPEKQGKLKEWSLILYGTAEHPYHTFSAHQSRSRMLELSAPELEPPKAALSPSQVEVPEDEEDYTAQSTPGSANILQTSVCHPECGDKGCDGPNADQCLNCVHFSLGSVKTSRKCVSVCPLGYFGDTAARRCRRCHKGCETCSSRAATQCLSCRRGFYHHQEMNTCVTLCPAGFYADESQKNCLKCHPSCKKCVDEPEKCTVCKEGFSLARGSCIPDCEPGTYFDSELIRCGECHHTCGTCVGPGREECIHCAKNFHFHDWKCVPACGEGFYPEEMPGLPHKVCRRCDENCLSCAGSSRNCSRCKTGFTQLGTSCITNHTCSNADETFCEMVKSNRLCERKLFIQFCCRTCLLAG
How it was run: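 Human recombinant purified PACE4 at 2 units/100 µL (20.18 nM), in 20 mM BisTris pH 6.5, 1 mM CaCl2, 1.8 mg/mL BSA. Substrate 100 µM, KM 4.035 µM. Inhibitor 1 nM to 10 µM; 60 min at 37°C. Fluorescence ex 370 / em 460 nm. Ki by Morrison tight-binding equation; three independent experiments, mean ± SD.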

| Compound | Activity [1] | pKi [2] | Ratio Ki [3] | pKi [4] |
| --- | --- | --- | --- | --- |
| CC(=O)N[C@@H](CC(C)C)C(=O)N[C@@H](CC(C)C)C(=O)N[C@@H](CC(C)C)C(=O)N[C@@H](CCC(=O)O)C(=O)N[C@@H](CCCNC(=N)N)C(=O)N[C@H](C(=O)N[C@@H](CCCCN)C(=O)NCc1ccc(C(=N)N)cc1)C(C)C (Ac-LLLERVK-{NH(4-amidinobenzyl)}) | inactive | 7.42 | 0.8 | 7.34 |
| CC(=O)N[C@@H](CC(C)C)C(=O)N[C@@H](CCCCN)C(=O)N[C@@H](CC(C)C)C(=O)N[C@@H](CC(C)C)C(=O)N[C@@H](CCCNC(=N)N)C(=O)N[C@H](C(=O)N[C@@H](CCCCN)C(=O)NCc1ccc(C(=N)N)cc1)C(C)C (Ac-LKLLRVK-{NH(4-amidinobenzyl)}) | inactive | 9.22 | 1.2 | 9.30 |
| CC(=O)N[C@@H](CCCNC(=N)N)C(=O)N[C@@H](CC(C)C)C(=O)N[C@@H](CC(C)C)C(=O)N[C@@H](CC(C)C)C(=O)N[C@@H](CCCNC(=N)N)C(=O)N[C@H](C(=O)N[C@@H](CCCCN)C(=O)NCc1ccc(C(=N)N)cc1)C(C)C (Ac-RLLLRVK-{NH(4-amidinobenzyl)}) | inactive | 8.96 | 1.8 | 9.22 |
| CC(=O)N[C@@H](CC(C)C)C(=O)N[C@@H](CC(C)C)C(=O)N[C@@H](C)C(=O)N[C@@H](CC(C)C)C(=O)N[C@@H](CCCNC(=N)N)C(=O)N[C@H](C(=O)N[C@@H](CCCCN)C(=O)NCc1ccc(C(=N)N)cc1)C(C)C (Ac-LLALRVK-{NH(4-amidinobenzyl)}) | inactive | 7.96 | 0.4 | 7.52 |
| CSCC[C@H](NC(=O)[C@H](CC(C)C)NC(C)=O)C(=O)N[C@@H](CC(C)C)C(=O)N[C@@H](CC(C)C)C(=O)N[C@@H](CCCNC(=N)N)C(=O)N[C@H](C(=O)N[C@@H](CCCCN)C(=O)NCc1ccc(C(=N)N)cc1)C(C)C (Ac-LMLLRVK-{NH(4-amidinobenzyl)}) | inactive | 8.52 | 0.6 | 8.30 |
| CC(=O)N[C@@H](CC(C)C)C(=O)N[C@@H](CC(C)C)C(=O)N[C@@H](CCC(N)=O)C(=O)N[C@@H](CC(C)C)C(=O)N[C@@H](CCCNC(=N)N)C(=O)N[C@H](C(=O)N[C@@H](CCCCN)C(=O)NCc1ccc(C(=N)N)cc1)C(C)C (Ac-LLQLRVK-{NH(4-amidinobenzyl)}) | inactive | 8.30 | 1.2 | 8.39 |
| CC(=O)N[C@@H](CC(N)=O)C(=O)N[C@@H](CC(C)C)C(=O)N[C@@H](CC(C)C)C(=O)N[C@@H](CC(C)C)C(=O)N[C@@H](CCCNC(=N)N)C(=O)N[C@H](C(=O)N[C@@H](CCCCN)C(=O)NCc1ccc(C(=N)N)cc1)C(C)C (Ac-NLLLRVK-{NH(4-amidinobenzyl)}) | inactive | 8.51 | 0.5 | 8.22 |
| CSCC[C@H](NC(=O)[C@H](CC(C)C)NC(=O)[C@H](CC(C)C)NC(C)=O)C(=O)N[C@@H](CC(C)C)C(=O)N[C@@H](CCCNC(=N)N)C(=O)N[C@H](C(=O)N[C@@H](CCCCN)C(=O)NCc1ccc(C(=N)N)cc1)C(C)C (Ac-LLMLRVK-{NH(4-amidinobenzyl)}) | inactive | 7.74 | 0.6 | 7.55 |
| CC(=O)N[C@@H](CC(C)C)C(=O)N[C@@H](CC(C)C)C(=O)N[C@@H](Cc1cnc[nH]1)C(=O)N[C@@H](CC(C)C)C(=O)N[C@@H](CCCNC(=N)N)C(=O)N[C@H](C(=O)N[C@@H](CCCCN)C(=O)NCc1ccc(C(=N)N)cc1)C(C)C (Ac-LLHLRVK-{NH(4-amidinobenzyl)}) | inactive | 8.32 | 2.7 | 8.74 |
| CC(=O)N[C@@H](CC(C)C)C(=O)N[C@@H](CC(C)C)C(=O)N[C@@H](CO)C(=O)N[C@@H](CC(C)C)C(=O)N[C@@H](CCCNC(=N)N)C(=O)N[C@H](C(=O)N[C@@H](CCCCN)C(=O)NCc1ccc(C(=N)N)cc1)C(C)C (Ac-LLSLRVK-{NH(4-amidinobenzyl)}) | inactive | 7.82 | 0.4 | 7.44 |
| CC(=O)N[C@@H](CC(C)C)C(=O)N[C@H](C(=O)N[C@@H](CC(C)C)C(=O)N[C@@H](CC(C)C)C(=O)N[C@@H](CCCNC(=N)N)C(=O)N[C@H](C(=O)N[C@@H](CCCCN)C(=O)NCc1ccc(C(=N)N)cc1)C(C)C)[C@@H](C)O (Ac-LTLLRVK-{NH(4-amidinobenzyl)}) | inactive | 8.77 | 1.7 | 9.00 |
| CC(=O)N[C@@H](CC(C)C)C(=O)N[C@@H](CC(C)C)C(=O)N[C@@H](CCCCN)C(=O)N[C@@H](CC(C)C)C(=O)N[C@@H](CCCNC(=N)N)C(=O)N[C@H](C(=O)N[C@@H](CCCCN)C(=O)NCc1ccc(C(=N)N)cc1)C(C)C (Ac-LLKLRVK-{NH(4-amidinobenzyl)}) | inactive | 8.40 | 1.8 | 8.66 |
| CC(=O)N[C@@H](CC(C)C)C(=O)N[C@@H](CC(C)C)C(=O)N[C@@H](CC(C)C)C(=O)N[C@@H](Cc1c[nH]c2ccccc12)C(=O)N[C@@H](CCCNC(=N)N)C(=O)N[C@H](C(=O)N[C@@H](CCCCN)C(=O)NCc1ccc(C(=N)N)cc1)C(C)C (Ac-LLLWRVK-{NH(4-amidinobenzyl)}) | inactive | 8.10 | 2.9 | 8.55 |
| CC(=O)N[C@@H](CC(C)C)C(=O)NCC(=O)N[C@@H](CC(C)C)C(=O)N[C@@H](CC(C)C)C(=O)N[C@@H](CCCNC(=N)N)C(=O)N[C@H](C(=O)N[C@@H](CCCCN)C(=O)NCc1ccc(C(=N)N)cc1)C(C)C (Ac-LGLLRVK-{NH(4-amidinobenzyl)}) | inactive | 8.52 | 1.5 | 8.70 |
| CC(=O)N[C@@H](CC(C)C)C(=O)N[C@@H](CC(C)C)C(=O)N1CCC[C@H]1C(=O)N[C@@H](CC(C)C)C(=O)N[C@@H](CCCNC(=N)N)C(=O)N[C@H](C(=O)N[C@@H](CCCCN)C(=O)NCc1ccc(C(=N)N)cc1)C(C)C (Ac-LLPLRVK-{NH(4-amidinobenzyl)}) | inactive | 8.85 | 0.4 | 8.40 |
| CC(=O)N[C@@H](CC(C)C)C(=O)N[C@@H](CC(C)C)C(=O)N[C@@H](CC(C)C)C(=O)N1CCC[C@H]1C(=O)N[C@@H](CCCNC(=N)N)C(=O)N[C@H](C(=O)N[C@@H](CCCCN)C(=O)NCc1ccc(C(=N)N)cc1)C(C)C (Ac-LLLPRVK-{NH(4-amidinobenzyl)}) | inactive | 8.40 | 0.7 | 8.22 |
| CC(=O)N[C@@H](CC(C)C)C(=O)N[C@H](C(=O)N[C@@H](CC(C)C)C(=O)N[C@@H](CC(C)C)C(=O)N[C@@H](CCCNC(=N)N)C(=O)N[C@H](C(=O)N[C@@H](CCCCN)C(=O)NCc1ccc(C(=N)N)cc1)C(C)C)C(C)C (Ac-LVLLRVK-{NH(4-amidinobenzyl)}) | inactive | 8.70 | 1 | 8.70 |
| CC(=O)N[C@@H](CC(C)C)C(=O)N[C@@H](CO)C(=O)N[C@@H](CC(C)C)C(=O)N[C@@H](CC(C)C)C(=O)N[C@@H](CCCNC(=N)N)C(=O)N[C@H](C(=O)N[C@@H](CCCCN)C(=O)NCc1ccc(C(=N)N)cc1)C(C)C (Ac-LSLLRVK-{NH(4-amidinobenzyl)}) | inactive | 8.59 | 1.3 | 8.70 |

Source: ChEMBL document CHEMBL4049407, “Positional Scanning Identifies the Molecular Determinants of a High Affinity Multi-Leucine Inhibitor for Furin and PACE4” (J Med Chem, 2017)
